# Assays:
# [1] = Anticancer activity against human MDA-MB cells after 24 hrs by MTT assay; format: functional, cell-based
# [2] = tested on: HEK293; test: Cytotoxic activity against HEK293 cells after 24 hrs by MTT assay; format: cell-based; details: Homo sapiens, HEK293, 24 h
# How it was run: (§1)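 Cells were seeded at 1 × 10^6 to 1 × 10^5 cells/well in FBS-rich medium with antibiotics, and compounds were added after 24 h. MTT (5 mg/ml stock in PBS pH 7.4) was then added, with 4 h in the dark in an incubator. Dye was removed (except for suspension K562), formazan was dissolved in DMSO with 10 min shaking, and A570 was read. Percent cytotoxicity was calculated relative to untreated control absorbance.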
# [3] = tested on: A498; test: Anticancer activity against human A498 cells after 24 hrs by MTT assay; format: functional, cell-based; details: A498, 24 h; how it was run: as §1
# [4] = tested on: K562; test: Anticancer activity against human K562 cells after 24 hrs by MTT assay; format: functional, cell-based; details: K562, 24 h; how it was run: as §1
# [5] = Anticancer activity against human SH-SY5Y cells after 24 hrs by MTT assay; format: functional, cell-based
# [6] = tested on: WRL68; test: Anticancer activity against human WRL68 cells after 24 hrs by MTT assay; format: functional, cell-based; details: WRL68, 24 h; how it was run: as §1
# [7] = Induction of hemolysis in human erythrocytes assessed as mean erythrocyte fragility by measuring level of hemolysis at 50% PBS at 100 ug/mL by spectrophotomtery based erythrocyte osmotic fragility assay; format: cell-based
# How it was run: (§2)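 Heparinised human blood was incubated with compound at 37 °C for 60 min, then transferred to hypotonic PBS (0.1–0.85 %). After 30 min equilibration and centrifugation, supernatant A540 was read. Percent lysis is relative to a 100% haemolysis standard, and fragility curves give MEF50 as the haemolysis level at 50% PBS. DMSO 0.5% served as vehicle control.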
# [8] = Inhibition of rat intestinal alpha-glucosidase using p-nitrophenyl-alpha-D-glucopyranoside substrate by spectrophotometry
# How it was run: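 Crude enzyme was the centrifuged supernatant of sonicated rat intestinal acetone powder in normal saline (100:1 w/v). Samples from 5 mg/mL DMSO stocks were preincubated with enzyme for 5 min in 100 mM phosphate buffer pH 6.8. Then 5 mM p-nitrophenyl-α-D-glucopyranoside solution was added, and p-nitrophenol was read at 405 nm after 5 min. Substrate-free blanks and a DMSO control were included, in triplicate. IC50 was obtained by regression on mean inhibition.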
# [9] = tested on: MCF7; test: Anticancer activity against human MCF7 cells after 24 hrs by MTT assay; format: functional, cell-based; details: MCF7, 24 h; how it was run: as §1
# [10] = tested on: HeLa; test: Anticancer activity against human HeLa cells after 24 hrs by MTT assay; format: functional, cell-based; how it was run: as §1
# [11] = tested on: NRK; test: Cytotoxicty against rat NRK cells after 24 hrs by MTT assay; format: cell-based; how it was run: as §1
# [12] = Induction of hemolysis in human erythrocytes assessed as mean erythrocyte fragility by measuring level of hemolysis at 50% PBS at 50 ug/mL by spectrophotomtery based erythrocyte osmotic fragility assay; format: cell-based; how it was run: as §2
SMILES,IC50 [1] [µg/mL],IC50 [2] [µg/mL],IC50 [3] [µg/mL],IC50 [4] [µg/mL],IC50 [5] [µg/mL],IC50 [6] [µg/mL],Activity [7],IC50 [8] [µg/mL],IC50 [9] [µg/mL],IC50 [10] [µg/mL],IC50 [11] [µg/mL],Activity [12]
CC(=O)O[C@H]1C(=O)[C@@]2(C)[C@H]([C@H](OC(=O)c3ccccc3)[C@]3(O)C[C@H](OC(=O)[C@H](O)[C@@H](NC(=O)c4ccccc4)c4ccccc4)C(C)=C1C3(C)C)[C@]1(OC(C)=O)CO[C@@H]1C[C@@H]2O [PACLITAXEL],0.026,0.008,7.53,0.018,7.3,0.004,–,–,–,–,–,–
COc1cc(/C=C/C(=O)CC(=O)/C=C/c2ccc(O)c(OC)c2)ccc1O [CURCUMIN],–,–,–,–,–,–,0.53,–,–,–,–,–
C=C[C@@]1(C)CC(=O)[C@@]23O[C@@H](c4ccccc4)O[C@H]4CCC(C)(C)[C@H]([C@H](O)[C@H](O)[C@@]2(C)O1)[C@]43C,20.8,1.17,20.4,1.26,21.6,9.79,0.69,> 100,> 100,3.89,23.7,0.67
C=C[C@@]1(C)CC(=O)[C@@]23O[C@@H](C)O[C@H]4CCC(C)(C)[C@H]([C@H](OC(C)=O)[C@H](O)[C@@]2(C)O1)[C@]43C,> 100,> 100,41.6,> 100,> 100,> 100,–,6.4,39.2,17.4,> 100,–
COc1cc([C@@H]2c3cc4c(cc3[C@H](O)[C@H]3COC(=O)[C@H]23)OCO4)cc(OC)c1OC [PODOFILOX],0.017,0.12,0.034,0.013,1.05,–,0.69,–,–,3.14,–,–
C=C[C@@]1(C)CC(=O)[C@@]23O[C@@H](C)O[C@H]4CCC(C)(C)[C@H]([C@H](O)[C@H](O)[C@@]2(C)O1)[C@]43C,24.5,24.8,40.6,25.4,34.7,29.7,0.69,4.23,45.7,0.95,48,0.85
C=C[C@@]1(C)CC(=O)[C@@]23O[C@@H](/C=C/c4ccccc4)O[C@H]4CCC(C)(C)[C@H]([C@H](O)[C@H](OC(C)=O)[C@@]2(C)O1)[C@]43C,> 100,38.5,> 100,> 100,> 100,> 100,–,0.74,> 100,> 100,> 100,–
C=C[C@@]1(C)CC(=O)[C@@]23O[C@@H](c4ccc([N+](=O)[O-])cc4)O[C@H]4CCC(C)(C)[C@H]([C@H](O)[C@H](OC(C)=O)[C@@]2(C)O1)[C@]43C,> 100,> 100,> 100,> 100,> 100,> 100,–,0.76,> 100,> 100,> 100,–
C=C[C@@]1(C)CC(=O)[C@@]23O[C@@H](c4ccccc4)O[C@H]4CCC(C)(C)[C@H]([C@H](OC(C)=O)[C@H](O)[C@@]2(C)O1)[C@]43C,1.28,14.3,16.7,1.26,16.6,16.6,0.57,4.14,1.15,9.22,20.1,0.53
C=C[C@@]1(C)CC(=O)[C@@]23O[C@@H](C)O[C@H]4CCC(C)(C)[C@H]([C@H](O)[C@H](OC(C)=O)[C@@]2(C)O1)[C@]43C,> 100,> 100,> 100,> 100,> 100,> 100,–,5.87,> 100,> 100,> 100,–
C=C[C@@]1(C)CC(=O)[C@@]23O[C@@H](c4ccc(Br)cc4)O[C@H]4CCC(C)(C)[C@H]([C@H](O)[C@H](OC(C)=O)[C@@]2(C)O1)[C@]43C,> 100,> 100,> 100,> 100,> 100,> 100,–,> 100,> 100,46.2,> 100,–
C=C[C@@]1(C)CC(=O)[C@@]23O[C@@H](c4cccs4)O[C@H]4CCC(C)(C)[C@H]([C@H](O)[C@H](OC(C)=O)[C@@]2(C)O1)[C@]43C,> 100,40.1,> 100,> 100,> 100,> 100,–,> 100,> 100,42,> 100,–
C[C@H]1O[C@H](O[C@H]2[C@H](O)[C@@H](O)[C@@H](O[C@H]3[C@H](O)[C@@H](O)C(O)O[C@@H]3CO)O[C@@H]2CO)[C@H](O)[C@@H](O)[C@@H]1N[C@H]1C=C(CO)[C@@H](O)[C@H](O)[C@H]1O (stereo partly specified) [ACARBOSE],–,–,–,–,–,–,–,0.45,–,–,–,–
C=C[C@@]1(C)CC(=O)[C@@]23O[C@@H](c4ccccc4)O[C@H]4CCC(C)(C)[C@H]([C@H](O)[C@H](OC(C)=O)[C@@]2(C)O1)[C@]43C,> 100,> 100,> 100,> 100,> 100,> 100,–,2.81,> 100,> 100,> 100,–
C=C[C@@]1(C)CC(=O)[C@@]23O[C@@H](c4ccco4)O[C@H]4CCC(C)(C)[C@H]([C@H](O)[C@H](OC(C)=O)[C@@]2(C)O1)[C@]43C,> 100,> 100,> 100,> 100,> 100,> 100,–,4.96,> 100,> 100,> 100,–

# Source: ChEMBL document CHEMBL3352073, “Synthesis of cyclic 1,9-acetal derivatives of forskolin and their bioactivity evaluation” (Eur J Med Chem, 2014)
